# Assay results from publication PMC11605122 (Nature Communications, 2024).
# Columns and labels:
# [1] = system: eWAT stromal vascular fraction; experiment: immune cell populations in eWAT SVF; type: in vivo, mouse
# Procedure, shortened: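 eWAT was digested, stopped with EDTA, filtered at 100 µm and red cells lysed in ACK. The SVF was stained 20 min at RT in FACS buffer (1 mM EDTA, 25 mM HEPES, 1% FBS in PBS) with a panel including CD45, CD11b, F4/80, Ly6G, CD11c, CD206, SiglecF, T/NK markers and IL-4, or isotype controls. Acquisition was on a FACSCanto II.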
# [2] = intrahepatic triglyceride content; type: in vivo, mouse; conditions: DIO mice
# [3] = blood glucose; type: in vivo, mouse
# Procedure, shortened: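 DIO mice were fed 60%-fat HFD from 8 weeks of age, for 12 weeks (males) or 24 weeks (females); one male cohort was housed at 30 °C. The test compound was given s.c. every 2 days in 50 mM sodium phosphate/300 mM mannitol pH 6.9. Glucose and ketone bodies were read in tail-vein blood.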
# [4] = system: pancreatic islets from DIO mice; experiment: ex vivo glucose-stimulated insulin secretion; type: cell-based, mouse; conditions: 500 nM G49, 1 or 24 h
# Procedure, shortened: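 Islets were plated at 100 per 3 mL and treated the next day with 500 nM test compound for 1 or 24 h. After 1 h preincubation in KRB (2.8 mM glucose, 0.25% BSA, pH 7.4, 37 °C), batches of 3 islets were stimulated 1 h with 2.8 or 16.7 mM glucose. Insulin was measured by ELISA and normalised per islet; n = 4 mice.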
# [5] = system: primary mouse hepatocytes; experiment: fatty acid oxidation and Cpt1a in primary mouse hepatocytes; type: cell-based; conditions: 500 nM G49, 16 h
# Procedure, shortened: (§1)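 Primary hepatocytes came from non-fasted male C57BL/6J mice fed HFD for 12 weeks, with or without in vivo treatment, by two-step collagenase perfusion. Cells were spun at 60 × g, purified on isotonic Percoll (1:1) at 230 × g and seeded on collagen. They were cultured 24 h at 37 °C, 5% CO2 before exposure to the test compound.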
# [6] = system: BAT explants; experiment: OCR in BAT explants; type: in vivo, mouse; conditions: BAT explants of mice treated with G49 for 3 days
# Procedure, shortened: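 BAT explants came from DIO mice given test compound or vehicle for 72 h. OCR was run as a Seahorse Mito Stress assay with 2 µM oligomycin A, 2 µM FCCP, then 10 µM rotenone plus 10 µM antimycin. OCR (pmol/min) came from O2 tension over time.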
# [7] = system: POMC neurons, arcuate nucleus; experiment: cFos-positive POMC neurons in ARC; type: in vivo, mouse; conditions: DIO mice
# Procedure, shortened: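 Brain slices were blocked 2 h at RT in PBS with 1% BSA and 0.1% Triton X-100. They were incubated overnight at 4 °C with anti-POMC and anti-c-Fos, then with secondary antibodies in 1% BSA/PBS for 2 h at RT, protected from light.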
# [8] = system: brown adipocytes; experiment: fatty acid oxidation in brown adipocytes; type: cell-based, mouse; conditions: G49, brown adipocytes
# Procedure, shortened: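 Palmitate oxidation to CO2 and to acid-soluble material (acyl-carnitine, Krebs cycle intermediates, acetyl-CoA) was measured in primary hepatocytes or differentiated brown adipocytes, with or without 500 nM test compound.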
# [9] = TUNEL analysis of eWAT; type: in vivo, mouse; conditions: 6 h post-G49
# Procedure, shortened: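 Paraffin-embedded eWAT sections were stained with a fluorimetric DeadEnd TUNEL kit, mounted in fluorescent medium and imaged by confocal microscopy.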
# [10] = plasma insulin; type: in vivo, mouse; conditions: DIO mice
# Procedure, shortened: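 Plasma ALT was read with Reflotron strips and plasma TGs by colorimetric assay. Serum FGF21 and plasma adiponectin and insulin were measured by ELISA.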
# [11] = plasma FFAs; type: in vivo, mouse; conditions: for plasma FFA elevation: DIO mice
# [12] = system: brown adipocytes; experiment: thermogenic gene expression and UCP1 in brown adipocytes; type: cell-based, mouse; conditions: G49, brown adipocytes
# Procedure, shortened: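 Brown preadipocytes were immortalised by retroviral SV40 Large T (20% FBS, 8 μg/mL polybrene, 48 h) at 70–80% confluence. Differentiation began with 2 days in induction medium (0.5 μM dexamethasone, 0.5 mM IBMX, indomethacin, 1 μM rosiglitazone).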
# [13] = cumulative food intake; type: in vivo, mouse; conditions: DIO mice, H + G49, 72 h, versus vehicle
# [14] = BAT skin temperature; type: in vivo, mouse
# [15] = system: primary mouse hepatocytes; experiment: FGF21 release and gene expression in primary hepatocytes; type: cell-based; conditions: 500 nM G49, 16 h
# Procedure, shortened: as §1
sequence,measurement,setting,value
HSQGTFTSDYSKYLEEEAVRLFIC (40 kDa PEG) WLMNT-amide acetate salt [G49],eWAT beiging signature,"[1]; DIO mice, G49 + ATGLi, 6 h",absence of the eWAT beiging signature
same,beige immune signature of SVF,"[1]; DIO mice, G49 + GCGRant, 6 h",loss of the beige immune signature of the SVF
same,Cd206+/Cd11c+ ratio in neutrophils,"[1]; SVF of eWAT, G49, 6 h",increased the Cd206^+/Cd11c^+ ratio
same,M2 and M1 macrophages,"[1]; SVF of eWAT, G49, 6 h","increase in M2 (Cd206^+) subpopulation, concomitantly with a decrease in M1 (Cd11c^+) cells"
same,eosinophils (SiglecF+/Cd11b+/Cd11c−),"[1]; SVF of eWAT, G49, 6 h",infiltration of eosinophils
same,neutrophil infiltration (Cd11b+Ly6g+),"[1]; SVF of eWAT, G49, 6 h",reduction in neutrophil infiltration
same,hepatic lipid overload,"[2]; G49 + GCGRant, 6 h",hepatic lipid overload and ALT elevation were not observed
same,liver triglycerides,"[2]; G49, time course","elevated at 3–12 h post-injection, peaking at 6 h"
same,blood glucose and adiposity,"[3]; female DIO mice, G49, 1 week",efficacy of G49 in reducing blood glucose and adiposity was also found in female mice
same,blood glucose and adiposity,"[3]; male DIO mice at thermoneutrality (30 °C), G49",in male mice housed at thermoneutrality
same,insulin secretion,[4],also observed by ex vivo treatment of pancreatic islets from DIO mice with G49
same,Cpt1a mRNA and FAO,[5],increased Cpt1a mRNA levels and FAO
same,basal and maximal respiration,[6],increased basal and maximal respiration in BAT explants
same,"activated POMC neurons, 1 week","[7]; G49, 1 week",percentage of activated POMC neurons was reduced
same,"cFos-positive POMC neurons, early","[7]; G49, after first injection",increase in cFos-positive POMC neurons
same,Cpt1b expression and FAO,[8],increased Cpt1b gene expression and FAO
same,TUNEL positive cells,[9],presence of TUNEL positive cells
same,plasma insulin,"[10]; G49 + ATGLi, 6 h",plasma insulin was partly reduced
same,peak in insulin secretion,"[10]; G49 + Ex9-39, 6 h",Ex9-39 totally abolished this increase
same,peak in insulin secretion,"[10]; G49 + GCGRant, 6 h",partially blocked by the GCGRant
same,"plasma insulin, early","[10]; G49, 6 h",a rise in plasma insulin
same,plasma FFA elevation,"[11]; G49 + Ex9-39, 6 h",retained its effect in elevating FFAs in the presence of Ex9-39
same,plasma FFA elevation,"[11]; G49 + GCGRant, 6 h",abolished the acute effects of G49 in reducing total and visceral adiposity at 6 h post-injection and FFA elevation
same,plasma FFAs,"[11]; UCP1−/− mice, G49, 6 h",showed elevations in FFAs (at 6 h)
same,plasma FFAs,"[11]; irradiated DIO mice, G49, 6 h",the elevation of FFAs was preserved
same,plasma FFAs,"[11]; lean Gcgr−/− mice, single injection of G49, 1–6 h",did not elevate plasma FFAs at 1–6 h in Gcgr^−/− mice
same,lipolysis at 6 h and 1 h,"[11]; lean or DIO mice, G49","increased lipolysis at 6 h, but not at 1 h post-injection"
same,thermogenic gene expression and UCP1 protein,[12],"up-regulated lipolysis, thermogenic gene expression (Ucp1, Ppargc1a, Sir2) and UCP1 protein levels in BA"
same,inhibition of cumulative food intake,[13],28.30 ± 2.61%
same,BAT temperature,"[14]; Adipoq−/− mice, G49",G49-mediated increase in BAT temperature was reduced
same,BAT temperature,"[14]; DIO mice, G49 + ATGLi, 72 h",suppression of G49 effects on UCP1 expression and BAT temperature
same,BAT temperature,"[14]; FGF21Alb-KO mice, G49 plus recombinant murine FGF21",markedly increased UCP1 protein levels and BAT temperature
same,BAT activation,"[14]; UCP1−/− mice, G49, 1 week",no features of BAT activation were found
same,FGF21 release and Sir2 expression,[15],increased FGF21 levels released to the culture medium and Sir2 expression
